# Experimental data taken from PubChem BioAssay.
# For some assays here: Measured potencies and affinities stand elsewhere. Calls of active or inactive are those of the source.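 How the source made its calls, unless noted: active means membrane potential signal rise above negative control mean plus 3 SD in both duplicates, also active in the earlier TRPC4 screen; inactive means the rest.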
# Target: Short transient receptor potential channel 4 (Mus musculus) (UniProt Q9QUQ5)
# Test: block of DAMGO-driven TRPC4 calcium entry – cell-based, HEK293 TRPC4/mu-opioid, Fluo-4 calcium, dose response (AID 434942;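 active means primary screen inhibitor hit that blocks the TRPC4 channel at some tested dose, yielding a dose curve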)
# Conditions: HEK293 TRPC4/mu-opioid cells, DAMGO-evoked Fluo-4 calcium ratio; series mostly up to 20 µM
# Chain of Short transient receptor potential channel 4 (Mus musculus) (Q9QUQ5 whole entry, looked up): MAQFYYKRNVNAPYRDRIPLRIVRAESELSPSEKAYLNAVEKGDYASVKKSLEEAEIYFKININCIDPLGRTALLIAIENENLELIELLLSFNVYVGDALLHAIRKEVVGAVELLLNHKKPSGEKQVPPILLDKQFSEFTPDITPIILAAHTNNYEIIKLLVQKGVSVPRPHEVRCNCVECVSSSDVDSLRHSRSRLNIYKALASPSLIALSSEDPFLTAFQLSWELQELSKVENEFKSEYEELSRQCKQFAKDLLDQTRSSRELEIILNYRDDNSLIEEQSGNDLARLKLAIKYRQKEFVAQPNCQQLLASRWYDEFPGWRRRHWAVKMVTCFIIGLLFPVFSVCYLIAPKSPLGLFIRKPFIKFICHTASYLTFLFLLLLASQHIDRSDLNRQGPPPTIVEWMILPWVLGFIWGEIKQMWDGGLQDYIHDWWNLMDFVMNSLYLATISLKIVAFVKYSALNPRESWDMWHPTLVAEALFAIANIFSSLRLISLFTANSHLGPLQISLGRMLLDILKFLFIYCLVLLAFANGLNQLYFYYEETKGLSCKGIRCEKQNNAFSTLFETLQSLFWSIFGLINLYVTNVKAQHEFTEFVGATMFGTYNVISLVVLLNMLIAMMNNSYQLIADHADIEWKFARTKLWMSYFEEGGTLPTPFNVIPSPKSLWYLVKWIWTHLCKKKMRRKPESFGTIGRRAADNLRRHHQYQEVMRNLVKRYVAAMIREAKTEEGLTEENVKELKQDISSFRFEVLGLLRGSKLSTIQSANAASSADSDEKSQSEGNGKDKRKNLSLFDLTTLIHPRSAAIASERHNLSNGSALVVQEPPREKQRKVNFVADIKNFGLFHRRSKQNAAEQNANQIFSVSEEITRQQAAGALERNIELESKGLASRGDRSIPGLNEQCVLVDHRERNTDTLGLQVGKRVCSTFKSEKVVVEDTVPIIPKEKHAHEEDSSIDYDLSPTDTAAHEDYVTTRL
row,Compound,outcome
1,CNc1nc(N2CCc3ccccc32)ncc1F,inactive
2,Cc1cccc(Cn2c(N3CCN(c4ccccc4)CC3)nc3c2c(=O)n(C)c(=O)n3C)c1,inactive
3,O=C(Nc1cccc(Cl)c1)N1CCN(C/C=C/c2ccccc2)CC1,inactive

# Target: Short transient receptor potential channel 6 (Mus musculus) (UniProt Q61143)
# Sequence (Q61143 whole entry, looked up): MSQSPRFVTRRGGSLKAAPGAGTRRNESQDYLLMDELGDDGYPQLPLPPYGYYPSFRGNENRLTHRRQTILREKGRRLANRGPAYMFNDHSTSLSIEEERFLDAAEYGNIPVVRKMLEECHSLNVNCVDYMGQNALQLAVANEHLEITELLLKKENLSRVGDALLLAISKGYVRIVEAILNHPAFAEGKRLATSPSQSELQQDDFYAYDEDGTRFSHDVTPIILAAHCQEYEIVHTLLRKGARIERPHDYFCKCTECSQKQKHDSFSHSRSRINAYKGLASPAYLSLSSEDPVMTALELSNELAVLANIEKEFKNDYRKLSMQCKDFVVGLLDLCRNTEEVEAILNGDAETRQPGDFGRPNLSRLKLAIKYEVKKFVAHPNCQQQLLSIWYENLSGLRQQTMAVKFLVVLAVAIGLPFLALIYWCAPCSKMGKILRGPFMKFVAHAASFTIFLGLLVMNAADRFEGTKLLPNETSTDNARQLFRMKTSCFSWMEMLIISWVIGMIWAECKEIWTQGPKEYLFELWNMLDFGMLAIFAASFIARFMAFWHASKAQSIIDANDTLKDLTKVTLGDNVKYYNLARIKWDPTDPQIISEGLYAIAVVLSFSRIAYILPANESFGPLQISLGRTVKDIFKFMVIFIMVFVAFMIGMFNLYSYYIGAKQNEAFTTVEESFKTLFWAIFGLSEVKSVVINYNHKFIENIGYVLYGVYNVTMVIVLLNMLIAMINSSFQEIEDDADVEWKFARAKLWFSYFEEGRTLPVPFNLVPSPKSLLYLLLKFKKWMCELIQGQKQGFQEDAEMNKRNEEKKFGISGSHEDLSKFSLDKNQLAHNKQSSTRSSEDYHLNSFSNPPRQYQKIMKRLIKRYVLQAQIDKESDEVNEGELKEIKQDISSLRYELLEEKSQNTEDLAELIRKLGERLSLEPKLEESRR
# Test: TRPC6 blockade by TRPC4 inhibitor hits – cell-based, HEK293, membrane potential dye, duplicate, selectivity assay for TRPC4 inhibitor project, confirmation (AID 434948;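 active means active in primary screen and both duplicates, each dropping signal beyond three positive-control SD with fluorescence still positive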)
# Conditions: HEK293 TRPC6, membrane potential dye fluorescence, at 10 µM, stimulated with maximal-effect acetylcholine; hits give high values
# Procedure, shortened: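 Reagent: acetylcholine at maximal (ECmax) concentration, added after compound; system: HEK293 cells expressing mouse TRPC6 channel; read-out basis: control-normalized integrated fluorescence ratio; replicates: duplicate testing; times: 45 min RT dye load, 110 s compound, 110 s agonist read; signal: membrane potential dye fluorescence, kinetic read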
row,Compound,outcome
1,COc1ccc(-n2nc(C(=O)NCC(=O)NCCCN3CC(C)CC(C)C3)c3ccccc3c2=O)cc1Cl (stereo not drawn),inactive
2,Cc1cc(OCC(=O)N(C(C)C)C(C)C)cc(C)c1Br,inactive
3,CCCCCCn1c(N2CCN(c3ccccc3)CC2)nc2c1c(=O)n(C)c(=O)n2C,inactive
4,CCC(=O)NC(C)C(c1cccs1)N1CCN(c2ccccc2)CC1 (stereo not drawn),inactive
5,Cc1ccc(-c2nnc(N3CCC(C)CC3)c3ccccc23)cc1C,inactive
6,Cc1cc(C(C)(C)C)c(O)c(C)c1CC1=NCCN1,inactive
7,Cc1sc2ncnc(NCC(c3ccccc3)N(C)C)c2c1C (stereo not drawn),inactive
8,O=C(NCc1ccccc1)C1=C[C@H](c2ccc(Br)cc2)C[C@H](OCc2ccc(CO)cc2)O1,inactive
9,O=C(Nc1ccccc1)C1=C[C@H](C2CCCCC2)C[C@H](OCc2ccc(CO)cc2)O1,inactive
10,Cc1ccc(S(=O)(=O)N2CCC(N3CCN(C)CC3)CC2)cc1Cl,inactive
11,Cc1cc(OCC(=O)NC2CCCCC2)ccc1Cl,inactive
12,O=[N+]([O-])c1ccc(/C=N/Nc2nc(N3CCCCC3)nc(N3CCCCC3)n2)o1,inactive
13,Cc1cccc(/C=N/NC(=O)c2cccc(Cl)c2)n1,inactive
14,S=C(NCCc1ccccn1)NC1CCCCC1,inactive
15,Cc1cccc(Cc2c(C)nc3c(C(=O)NCc4ccco4)cnn3c2C)c1,inactive
16,Cc1ccc(Cn2c(=N)c(C(=O)NC3CCCC3)cc3c(=O)n4ccccc4nc32)cc1,inactive
17,COC(=O)[C@@]12CCCCN1[C@H](c1ccc(-c3cccc(Cl)c3)c(OC)c1)[C@H]1C(=O)N(C)C(=O)[C@H]12,inactive
18,CC1=C(C(=O)NCc2ccccc2)C(c2cc(Br)cc(Br)c2OC(C)C)NC(=O)N1 (stereo not drawn),inactive
19,CC1Cc2ccccc2N1C(=O)CSc1nc2c(c(=O)n(C)c(=O)n2C)n1Cc1ccc(F)cc1 (stereo not drawn),inactive
20,CCN1CCN(c2ccc(S(=O)(=O)N3CCOCC3)cc2NC(=O)c2ccccc2OC(F)F)CC1,inactive

row,Compound,outcome
1,O=C1C(Cl)=C(Nc2cccc(O)c2)C(=O)N1Cc1ccccc1,inactive
2,O=C(NCc1ccccc1)C1=C[C@H](c2ccc(C(F)(F)F)cc2)C[C@H](OCc2ccc(CO)cc2)O1,inactive
3,COc1ccc(C)c(NC(=O)NCCc2cnc[nH]2)c1,inactive
4,CN(C)CCNc1ccc(Cl)cc1[N+](=O)[O-],inactive
5,CCn1c(O)c(N=NC(=O)c2cccc(S(=O)(=O)N3CCCCC3)c2)c2ccccc21,inactive
6,Cc1onc(-c2ccccc2)c1C(=O)NNC(=S)NC(=O)c1ccc2c(c1)OCO2,inactive
7,COc1ccc(Cl)cc1C(=O)NCCN(C)C,inactive
8,O=C1NCN(c2ccccc2)C12CCN(CCCC(c1ccc(F)cc1)c1ccc(F)cc1)CC2,inactive
9,Cc1ccc(/C=N/NC(=O)NC2CCCCC2)o1,inactive
10,O=C(Nc1cccc(Cl)c1)c1cnn2cccnc12,inactive
11,COc1c(C)cc(C(=O)C2CCCN(Cc3cccc4nccnc34)C2)cc1C (stereo not drawn),inactive
12,O=C(c1cccc([N+](=O)[O-])c1)N1CCCC(C(=O)N2CCCCCC2)C1 (stereo not drawn),inactive
13,CCOc1ccc(-n2c(SCC(=O)O)nc3sc4c(c3c2=O)CCCC4)cc1,inactive
14,Cc1cc(-c2ccc(C)c(S(=O)(=O)N3CCN(C(=O)c4ccco4)CC3)c2)on1,inactive
15,O=C(NC1CCN(Cc2ccccc2)CC1)C12CC3CC(CC(C3)C1)C2,inactive
16,Cc1cccc(/C=N/NC(=O)c2cc(Br)ccc2O)n1,inactive
17,C1CCN(c2nc(N3CCCC3)nc(N3CCNCC3)n2)C1,inactive
18,CNc1nc(N2CCc3ccccc32)ncc1F,inactive
19,Cc1cccc(Cn2c(N3CCN(c4ccccc4)CC3)nc3c2c(=O)n(C)c(=O)n3C)c1,inactive
20,O=C(Nc1cccc(Cl)c1)N1CCN(C/C=C/c2ccccc2)CC1,inactive

# Target: Short transient receptor potential channel 6 (Mus musculus) (UniProt Q61143)
# Test: TRPC6 opening by TRPC4 activator hits – cell-based, HEK293, membrane potential dye, duplicate, selectivity assay for TRPC4 activator project, confirmation (AID 434950);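 on activation: 0% = buffer only wells and 100% = acetylcholine maximal-effect wells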
# Conditions: HEK293 TRPC6, membrane potential fluorescence, at 10 µM; activation: hits give high values; outcome: activation
Compound,outcome,activation
COc1ccc(-n2nc(C(=O)NCC(=O)NCCCN3CC(C)CC(C)C3)c3ccccc3c2=O)cc1Cl (stereo not drawn),inactive,
Cc1cc(OCC(=O)N(C(C)C)C(C)C)cc(C)c1Br,inactive,
CCCCCCn1c(N2CCN(c3ccccc3)CC2)nc2c1c(=O)n(C)c(=O)n2C,inactive,
CCC(=O)NC(C)C(c1cccs1)N1CCN(c2ccccc2)CC1 (stereo not drawn),,29% (active)
Cc1ccc(-c2nnc(N3CCC(C)CC3)c3ccccc23)cc1C,inactive,
Cc1cc(C(C)(C)C)c(O)c(C)c1CC1=NCCN1,inactive,
Cc1sc2ncnc(NCC(c3ccccc3)N(C)C)c2c1C (stereo not drawn),inactive,
O=C(NCc1ccccc1)C1=C[C@H](c2ccc(Br)cc2)C[C@H](OCc2ccc(CO)cc2)O1,inactive,
O=C(Nc1ccccc1)C1=C[C@H](C2CCCCC2)C[C@H](OCc2ccc(CO)cc2)O1,inactive,
Cc1ccc(S(=O)(=O)N2CCC(N3CCN(C)CC3)CC2)cc1Cl,inactive,
Cc1cc(OCC(=O)NC2CCCCC2)ccc1Cl,inactive,
O=[N+]([O-])c1ccc(/C=N/Nc2nc(N3CCCCC3)nc(N3CCCCC3)n2)o1,inactive,
Cc1cccc(/C=N/NC(=O)c2cccc(Cl)c2)n1,inactive,
S=C(NCCc1ccccn1)NC1CCCCC1,,24.5% (active)
Cc1cccc(Cc2c(C)nc3c(C(=O)NCc4ccco4)cnn3c2C)c1,inactive,
Cc1ccc(Cn2c(=N)c(C(=O)NC3CCCC3)cc3c(=O)n4ccccc4nc32)cc1,inactive,
COC(=O)[C@@]12CCCCN1[C@H](c1ccc(-c3cccc(Cl)c3)c(OC)c1)[C@H]1C(=O)N(C)C(=O)[C@H]12,inactive,
CC1=C(C(=O)NCc2ccccc2)C(c2cc(Br)cc(Br)c2OC(C)C)NC(=O)N1 (stereo not drawn),inactive,
CC1Cc2ccccc2N1C(=O)CSc1nc2c(c(=O)n(C)c(=O)n2C)n1Cc1ccc(F)cc1 (stereo not drawn),inactive,
CCN1CCN(c2ccc(S(=O)(=O)N3CCOCC3)cc2NC(=O)c2ccccc2OC(F)F)CC1,inactive,

Compound,outcome,activation
O=C1C(Cl)=C(Nc2cccc(O)c2)C(=O)N1Cc1ccccc1,inactive,
O=C(NCc1ccccc1)C1=C[C@H](c2ccc(C(F)(F)F)cc2)C[C@H](OCc2ccc(CO)cc2)O1,inactive,
COc1ccc(C)c(NC(=O)NCCc2cnc[nH]2)c1,,33% (active)
CN(C)CCNc1ccc(Cl)cc1[N+](=O)[O-],inactive,
CCn1c(O)c(N=NC(=O)c2cccc(S(=O)(=O)N3CCCCC3)c2)c2ccccc21,inactive,
Cc1onc(-c2ccccc2)c1C(=O)NNC(=S)NC(=O)c1ccc2c(c1)OCO2,inactive,
COc1ccc(Cl)cc1C(=O)NCCN(C)C,inactive,
O=C1NCN(c2ccccc2)C12CCN(CCCC(c1ccc(F)cc1)c1ccc(F)cc1)CC2,,31% (active)
Cc1ccc(/C=N/NC(=O)NC2CCCCC2)o1,inactive,
O=C(Nc1cccc(Cl)c1)c1cnn2cccnc12,inactive,
COc1c(C)cc(C(=O)C2CCCN(Cc3cccc4nccnc34)C2)cc1C (stereo not drawn),,24% (active)
O=C(c1cccc([N+](=O)[O-])c1)N1CCCC(C(=O)N2CCCCCC2)C1 (stereo not drawn),inactive,
CCOc1ccc(-n2c(SCC(=O)O)nc3sc4c(c3c2=O)CCCC4)cc1,inactive,
Cc1cc(-c2ccc(C)c(S(=O)(=O)N3CCN(C(=O)c4ccco4)CC3)c2)on1,inactive,
O=C(NC1CCN(Cc2ccccc2)CC1)C12CC3CC(CC(C3)C1)C2,,54% (active)
Cc1cccc(/C=N/NC(=O)c2cc(Br)ccc2O)n1,inactive,
C1CCN(c2nc(N3CCCC3)nc(N3CCNCC3)n2)C1,inactive,
CNc1nc(N2CCc3ccccc32)ncc1F,inactive,
Cc1cccc(Cn2c(N3CCN(c4ccccc4)CC3)nc3c2c(=O)n(C)c(=O)n3C)c1,inactive,
O=C(Nc1cccc(Cl)c1)N1CCN(C/C=C/c2ccccc2)CC1,inactive,
